Cl transport mod – modulators of human KCC2 chloride dependent transport; KCC2 cells, thallium flux FluoZin-2 fluorescence; B-score of Tl+ flux slope (higher = more flux/activation; lower = inhibition) at 10 µM; 2.2% of 190,000 active; AID 1456;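 active means thallium flux slope and its plate-corrected score both differing from the plate sample mean at a set confidence after two filtering rounds, in either direction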;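 further: slope of fluorescence scaled to starting intensity during 10 to 20 s after thallium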
ROMK primary – modulators of human ROMK potassium channel; 2% of 130,000 active; AID 1918; B-score at 10 µM; P48048; Tet-inducible ROMK, thallium flux fluorescence; actives lie on both sides;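 active means signal ratio slope over the read window, or its plate-corrected B-score, at least 3 SD from the plate mean, either direction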;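 further: B-score of the F/F0 ratio slope over 7 to 12 s after thallium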
Rad51 HR inh – Rad51 (human) homologous recombination inhibition | hRad51 DNA strand exchange, fluorescence dequenching | 0.085% of 200,000 active | AID 1385 | inhibition, % at 10 µM;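 active means inhibition above 40% at the single screening dose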
Target sequence (Q06609 whole entry, looked up): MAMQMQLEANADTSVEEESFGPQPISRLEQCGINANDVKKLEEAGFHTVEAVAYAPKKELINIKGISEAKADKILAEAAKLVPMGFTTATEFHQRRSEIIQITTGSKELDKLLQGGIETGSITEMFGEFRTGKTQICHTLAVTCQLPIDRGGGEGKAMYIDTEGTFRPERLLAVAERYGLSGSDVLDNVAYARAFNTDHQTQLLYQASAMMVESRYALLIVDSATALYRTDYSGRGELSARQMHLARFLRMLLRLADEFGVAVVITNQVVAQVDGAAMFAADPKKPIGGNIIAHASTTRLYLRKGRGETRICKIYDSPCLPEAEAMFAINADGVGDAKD
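material = hRad51 filaments on single-stranded DNA | timing = filaments 15 min 37 °C, then compound 30 min | signal = FRET fluorescence dequenching, excitation 485 nm, emission 520 nm | benchmarks = control wells and blank wells on each plate | evaluation = percent inhibition relative to plate controls and blanks | compound = 10 µM final, single point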
PKD1 inh – PKD1 (human) kinase inhibition. Q15139. PKD1 kinase fluorescence polarization assay. inhibition, % (no concentration beside the values). 0.056% of 200,000 active. AID 797; in the data active means inhibition above about 50%
ROMK hit retest – retested hit modulating human ROMK potassium channel; shares compounds with ROMK primary; ROMK thallium flux, fluorescence ratio; stronger effect = lower value; normalized thallium flux (F/F0 slope) at 10 µM; 54% of 3,000 active; AID 1917;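 active means Flux at 10 µM at least 3 SD below or above vehicle control mean in one or both replicates; inconclusive means no clear call, values can overlap the other calls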
Of the large screens only hits and unclear results are named; the others gave an inactive call (follow-up assays come after a bar, where shown). Only some compounds are listed: those with a hit (about 3% of all), similar ones and a draw of the others.

COc1ccccc1C(=O)NC(=S)Nc1ccc(N2CCCC2)cc1	none (no result: Rad51 HR inh)
CC(=O)Oc1ccc(C(=O)Nc2cc(NC(=O)c3ccc(OC(C)=O)cc3)cc(C(=O)NC(C)(C)C)c2)cc1	none (no result: ROMK primary)
CCCCOC(=O)C1CCC[C@@H](C)N1 (stereo not given in full)	none (no result: ROMK primary) | ROMK hit retest inactive
COc1ccc(-c2csc(NC(=O)COC(=O)C3=COCCO3)n2)cc1	none
CC(OC(=O)CCc1c[nH]c2ccccc12)C(=O)c1ccccc1 (stereo not given)	none
CC(=NCc1ccco1)c1c(O)n(C2CCCCC2)c(=O)[nH]c1=O	ROMK primary -2.82 (no result: Cl transport mod) | ROMK hit retest 0.0585
CC1(C)CNC(=O)c2sc(NC(=O)c3ccccc3Cl)nc2C1	none | ROMK hit retest inactive
CC1(C)NC(=O)N(CC(O)COc2ccccc2C(=O)Nc2ccccc2)C1=O (stereo not given)	none
CC(C)(C)NC(=O)NC(=O)CSc1n[nH]c(-c2ccccc2Br)n1	none
CC(=O)Nc1cccc(Oc2ncnc3scc(-c4ccccc4)c23)c1	none (no result: ROMK primary) | ROMK hit retest 0.061
N#C/C(=C\c1ccc(OCc2cccc(C(=O)O)c2)cc1)C(=O)NCc1ccco1	none (no result: ROMK primary, PKD1 inh) | ROMK hit retest 0.0385
CCOC(=O)c1nn(-c2ccc(C)cc2)c(=O)c2c(N)scc12	none (no result: ROMK primary) | ROMK hit retest inactive
O=C(Nc1nc(-c2cccs2)c(C(=O)C(F)(F)F)s1)c1ccco1	none
COc1ccc(NC(=O)COC(=O)[C@@H](NC(=O)c2c(F)cccc2F)C(C)C)cc1	none
O=C(Nc1ccccc1)c1ccccc1OCC(O)CN1C(=O)c2ccccc2S1(=O)=O (stereo not given)	none (no result: ROMK primary) | ROMK hit retest 0.0609
O=C(CN1CCCCC1)Nc1ccc(Br)cc1[N+](=O)[O-]	none
CC(C)(C)OC(=O)N1CCC(CNC(=O)c2ccc(F)cc2)CC1	none (no result: PKD1 inh)
O=C(Nc1cccnc1)c1ccc(Cl)c(S(=O)(=O)N2CCc3ccccc32)c1	ROMK primary -3.79 | ROMK hit retest 0.0664
Oc1ccccc1C1CC(c2cccs2)=NC(c2cccc(Br)c2)N1 (stereo not given)	none
Cc1c(CNC(=O)C2CC2)c(-n2cccc2)n(Cc2ccccc2)c1C	none
Cc1cccc(NC(=S)N2N=CCC2c2ccccc2)c1 (stereo not given)	none (no result: Cl transport mod, ROMK primary)
COc1ccccc1-c1nc(=S)c(C(C)=O)c(C)[nH]1	none (no result: PKD1 inh)
CCOc1ccc(C2CC(c3c(O)c4ccccc4oc3=O)=NN2c2ccccc2)cc1OC (stereo not given)	ROMK primary -6.62 | ROMK hit retest 0.0278
CC(C)C(c1nnnn1Cc1ccc(F)cc1)N1CCN(C2CCCCC2)CC1 (stereo not given)	ROMK primary -4.95 (no result: Cl transport mod, Rad51 HR inh) | ROMK hit retest 0.0607
COc1ccc(-c2cc3ccccc3n2CC(O)CN2CCC(C)CC2)cc1 (stereo not given)	ROMK primary -1.97 | ROMK hit retest 0.0571
COc1ccc(OC)c(NC(=O)COC(=O)c2ccc(-n3cnnn3)cc2)c1	none
CCN=C1S/C(=C\c2ccc(Sc3ccc(Cl)cc3)o2)C(=O)N1CC	none (no result: ROMK primary)
O=C(NCC1CCCO1)C(c1ccc(F)cc1)N(CCCN1CCOCC1)C(=O)c1ccc(-c2ccccc2)[nH]1 (stereo not given)	none
COc1ccc(Cn2nnnc2C(c2ccc(C)cc2)N2CCN(C3CCCC3)CC2)cc1 (stereo not given)	none (no result: ROMK primary) | ROMK hit retest 0.0528
Cc1cc(/C=C2\SC(=S)NC2=O)c(C)n1-c1cccc(O)c1	none (no result: ROMK primary, PKD1 inh) | ROMK hit retest 0.0535
Cn1c(=O)[nH]c(=O)c2c1nc(N1CCC(Cc3ccccc3)CC1)n2Cc1ccccc1	none (no result: ROMK primary)
CCOC(=O)C1CCCN(C(=O)c2cn(CC)c(=O)c3cc(OC)c(OC)cc23)C1 (stereo not given)	none (no result: ROMK primary) | ROMK hit retest inactive
CCOC(=O)C(=CNc1ccccc1N1CCOCC1)C(=O)OCC	none (no result: Cl transport mod, ROMK primary, PKD1 inh) | ROMK hit retest 0.0643
O=C(O)c1cccc2c1C(=O)c1ccccc1C2=O	ROMK primary -2.4 | ROMK hit retest inactive
COc1ccc(OC)c(/C=N/NC(=O)CNC(=O)c2ccc(S(=O)(=O)N3CCOCC3)cc2)c1	none
CSCCC(NC(=O)COc1ccccc1)C(=O)O (stereo not given)	none
CC(C)C1Nc2ccc(S(N)(=O)=O)cc2C2C=CCC21 (stereo not given)	none (no result: ROMK primary)
O=c1cc(-c2ccccc2[N+](=O)[O-])oc2ccccc12	ROMK primary 2.38 (no result: Rad51 HR inh) | ROMK hit retest inactive
OCCC1CN(Cc2cccn2-c2cccnc2)CCN1C1CCCC1 (stereo not given)	none (no result: ROMK primary, Rad51 HR inh, PKD1 inh)
COc1ccc(Oc2ccc(S(=O)(=O)N3CCCCC3)cc2S(=O)(=O)N2CCCCC2)cc1	ROMK primary -5.71 (no result: PKD1 inh) | ROMK hit retest 0.0466
CN(C)CCNC(=O)/C(=C/c1ccc(-c2ccc(Cl)cc2)o1)NC(=O)c1ccccc1	ROMK primary -4.38 | ROMK hit retest 0.0605
Cc1cc(C(=O)O)ccc1-c1ccc(/C=C2\NC(=O)N(Cc3ccccc3Cl)C2=O)o1	none
COC(=O)[C@@]1(Cc2ccccc2)[C@@H]2C(=CC(=O)[C@H]2CC(=O)C(=O)N(C)C)CN1C(=O)c1ccccc1	ROMK primary -4.6 | ROMK hit retest 0.0492
Cc1ccc2nsnc2c1NC(=O)CCl	ROMK primary -13 | ROMK hit retest inactive
CCOc1cc(C2NN=C(c3ccccc3)S2)ccc1OCc1ccc(F)cc1 (stereo not given)	none
